Data: ChEMBL document CHEMBL4138227, “Identification of an oxime-containing C-glucosylarene as a potential inhibitor of sodium-dependent glucose co-transporter 2” (Eur J Med Chem, 2018)
Each block holds one molecule with its values, some of them ahead of it.

Assays:
[1] = target: T1, Sodium/glucose cotransporter 2 (Homo sapiens, UniProt P31639); assay: Inhibition of human SGLT2 expressed in CHO cells assessed as reduction in [14C]AMG uptake after 1 hr by microbeta counting method; format: cell-based
T1 sequence (P31639 whole entry): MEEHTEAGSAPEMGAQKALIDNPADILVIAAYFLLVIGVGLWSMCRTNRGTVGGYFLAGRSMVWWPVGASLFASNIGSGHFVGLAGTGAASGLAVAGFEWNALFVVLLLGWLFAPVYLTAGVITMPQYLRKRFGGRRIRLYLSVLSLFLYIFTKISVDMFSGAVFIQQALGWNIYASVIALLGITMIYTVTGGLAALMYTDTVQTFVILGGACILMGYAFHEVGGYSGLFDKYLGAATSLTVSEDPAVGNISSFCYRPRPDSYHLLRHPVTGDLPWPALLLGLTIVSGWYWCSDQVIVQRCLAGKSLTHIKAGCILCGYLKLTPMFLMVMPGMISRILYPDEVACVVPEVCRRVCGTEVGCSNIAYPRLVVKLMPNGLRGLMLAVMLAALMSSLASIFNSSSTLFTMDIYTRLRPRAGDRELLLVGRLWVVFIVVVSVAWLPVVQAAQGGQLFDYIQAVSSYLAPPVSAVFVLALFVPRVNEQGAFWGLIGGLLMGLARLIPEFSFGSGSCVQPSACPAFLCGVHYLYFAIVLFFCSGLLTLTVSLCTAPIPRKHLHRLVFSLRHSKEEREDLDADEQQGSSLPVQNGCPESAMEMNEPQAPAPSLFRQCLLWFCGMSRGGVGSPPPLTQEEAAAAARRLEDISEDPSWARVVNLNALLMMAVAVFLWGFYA
Procedure, shortened: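 CHO cells stably expressing human SGLT2 (or SGLT1); inhibition of sodium-dependent uptake of [14C]α-methyl-D-glucopyranoside measured; EC50 from at least two independent experiments, each in triplicate.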

[2] = Elimination half life in Sprague-Dawley rat at 1 mg/kg, po; format: ADME, organism-based; settings: in vivo, read-out: beta t1/2 (converted)
[3] = Volume of distribution at steady state in Sprague-Dawley rat at 1 mg/kg, iv; format: ADME, organism-based; settings: in vivo, read-out: Vdss
[4] = Tmax in Sprague-Dawley rat at 1 mg/kg, po; format: ADME, organism-based; settings: in vivo
[5] = Clearance in Sprague-Dawley rat at 1 mg/kg, iv; format: ADME, organism-based; settings: in vivo
[6] = AUC (0 to infinity) in Sprague-Dawley rat at 1 mg/kg, po; format: ADME, organism-based; design: dose 1 mg/kg, time infinity, route oral; settings: in vivo
Procedure, shortened: (§1)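 Rats got a single intravenous or oral dose, with 3 animals per route. Pharmacokinetic parameters were derived, including T1/2, clearance, Vss, Cmax, Tmax, AUC(0-inf) and oral bioavailability (F).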

[7] = AUC (0 to infinity) in Sprague-Dawley rat at 1 mg/kg, iv; format: ADME, organism-based; design: dose 1 mg/kg, time infinity, route intravenous; settings: in vivo; procedure, shortened: as §1
[8] = Cmax in Sprague-Dawley rat at 1 mg/kg, po; format: ADME, organism-based; design: dose 1 mg/kg, route oral; settings: in vivo
[9] = Elimination half life in Sprague-Dawley rat at 1 mg/kg, iv; format: ADME, organism-based; settings: in vivo, read-out: beta t1/2 (converted)
[10] = Oral bioavailability in Sprague-Dawley rat at 1 mg/kg; format: ADME, organism-based; settings: in vivo
Rattus norvegicus [11] = assay: In vivo inhibition of SGLT2 in Sprague-Dawley rat assessed as urinary glucose excretion per 200 gram of body weight at 0.1 mg/kg, po administered as single dose measured after 24 hrs; format: functional
Procedure, shortened: (§2)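 Normal SD rats given a single oral dose (0.1, 1, 10 or 50 mg/kg) or vehicle; urine collected over 24 h and glucose excretion expressed as mg per 200 g body weight; mean ± SEM, n = 4/group (vehicle n = 8).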

[12] = Tmax in Sprague-Dawley rat at 1.1 mg/kg, po; format: ADME, organism-based; settings: in vivo
Rattus norvegicus [13] = assay: Antihyperglycemic activity in streptozotocin-induced diabetic Sprague-Dawley rat model assessed as reduction in blood glucose level at 0.1 to 10 mg/kg, po administered as single dose measured after 5 hrs relative to control; format: functional; design: scale not given: the % may be the effect or the level left
Procedure, shortened: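 STZ-diabetic SD rats (blood glucose >450 mg/dL), single oral dose 0.1 or 10 mg/kg or vehicle; tail-vein blood sampled at 0 (predose), 0.5, 1, 2, 3, 4 and 5 h for glucose; reduction expressed versus vehicle control; mean ± SEM, n = 6/group.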

Rattus norvegicus [14] = assay: In vivo inhibition of SGLT2 in Sprague-Dawley rat assessed as urinary glucose excretion per 200 gram of body weight at 50 mg/kg, po administered as single dose measured after 24 hrs; format: functional; procedure, shortened: as §2
Rattus norvegicus [15] = assay: In vivo inhibition of SGLT2 in Sprague-Dawley rat assessed as urinary glucose excretion per 200 gram of body weight at 10 mg/kg, po administered as single dose measured after 24 hrs; format: functional; procedure, shortened: as §2
[16] = Oral bioavailability in Sprague-Dawley rat at 1.1 mg/kg; format: ADME, organism-based; settings: in vivo
Rattus norvegicus [17] = assay: In vivo inhibition of SGLT2 in Sprague-Dawley rat assessed as urinary glucose excretion per 200 gram of body weight at 1 mg/kg, po administered as single dose measured after 24 hrs; format: functional; procedure, shortened: as §2
hERG (KCNH2) = hERG (KCNH2) (Homo sapiens, UniProt Q12809); assay: Inhibition of human ERG at 10 uM by radioligand assay relative to control
Sequence of hERG (KCNH2) (Q12809 whole entry): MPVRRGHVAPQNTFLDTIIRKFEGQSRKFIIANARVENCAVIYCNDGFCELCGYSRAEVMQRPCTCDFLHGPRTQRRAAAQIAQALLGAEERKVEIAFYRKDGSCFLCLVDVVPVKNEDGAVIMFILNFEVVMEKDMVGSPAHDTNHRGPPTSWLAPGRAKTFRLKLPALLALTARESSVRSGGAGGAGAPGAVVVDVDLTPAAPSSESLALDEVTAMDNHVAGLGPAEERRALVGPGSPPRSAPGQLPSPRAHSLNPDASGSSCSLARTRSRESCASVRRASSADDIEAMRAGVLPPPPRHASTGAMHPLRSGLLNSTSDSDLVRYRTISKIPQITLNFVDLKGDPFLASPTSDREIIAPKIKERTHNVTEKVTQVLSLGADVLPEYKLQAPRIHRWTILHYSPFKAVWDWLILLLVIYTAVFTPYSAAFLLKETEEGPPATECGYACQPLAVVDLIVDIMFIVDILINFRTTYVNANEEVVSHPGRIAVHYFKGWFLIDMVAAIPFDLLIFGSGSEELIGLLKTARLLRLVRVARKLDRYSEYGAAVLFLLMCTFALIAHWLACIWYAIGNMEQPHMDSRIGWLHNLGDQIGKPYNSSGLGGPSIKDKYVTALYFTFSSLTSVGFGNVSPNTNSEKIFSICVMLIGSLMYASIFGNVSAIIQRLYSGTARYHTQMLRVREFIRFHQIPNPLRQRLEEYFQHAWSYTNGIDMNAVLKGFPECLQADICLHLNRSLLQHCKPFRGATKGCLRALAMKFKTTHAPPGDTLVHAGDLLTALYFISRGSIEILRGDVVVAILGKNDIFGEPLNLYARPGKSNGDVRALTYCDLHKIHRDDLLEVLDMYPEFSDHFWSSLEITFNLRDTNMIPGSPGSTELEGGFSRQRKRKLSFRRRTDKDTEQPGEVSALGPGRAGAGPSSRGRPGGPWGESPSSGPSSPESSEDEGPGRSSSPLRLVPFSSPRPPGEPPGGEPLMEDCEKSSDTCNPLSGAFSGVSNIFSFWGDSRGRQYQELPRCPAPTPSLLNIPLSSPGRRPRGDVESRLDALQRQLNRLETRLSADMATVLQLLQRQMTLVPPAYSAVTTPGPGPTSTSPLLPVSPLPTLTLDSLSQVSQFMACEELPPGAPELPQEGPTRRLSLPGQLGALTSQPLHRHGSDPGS
Procedure, shortened: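 hERG radioligand binding assay run externally by a contract laboratory; test compound at 10 µM, percent inhibition reported.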

[18] = AUC (0 to infinity) in Sprague-Dawley rat at 1.1 mg/kg, po; format: ADME, organism-based; design: dose 1.1 mg/kg, time infinity, route oral; settings: in vivo; procedure, shortened: as §1
Rattus norvegicus [19] = assay: In vivo inhibition of SGLT2 in Sprague-Dawley rat assessed as increase in urinary glucose excretion per 200 gram of body weight at 0.1 to 50 mg/kg, po administered as single dose measured after 24 hrs relative to control; format: functional
Procedure, shortened: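 Normal Sprague-Dawley rats were given a single oral dose of 0.1, 1, 10 or 50 mg/kg. Urine was collected over 24 h and glucose excretion expressed as mg glucose per 200 g body weight, relative to vehicle controls. Groups were n = 4, with vehicle n = 8. Data are mean ± SEM; p < 0.05 vs vehicle.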

[20] = Cmax in Sprague-Dawley rat at 1.1 mg/kg, po; format: ADME, organism-based; design: dose 1.1 mg/kg, route oral; settings: in vivo
[21] = Elimination half life in Sprague-Dawley rat at 1.1 mg/kg, po; format: ADME, organism-based; settings: in vivo, read-out: beta t1/2 (converted)
[22] = Elimination half life in Sprague-Dawley rat at 1.1 mg/kg, iv; format: ADME, organism-based; settings: in vivo, read-out: beta t1/2 (converted)
[23] = Clearance in Sprague-Dawley rat at 1.1 mg/kg, iv; format: ADME, organism-based; settings: in vivo
[24] = Volume of distribution at steady state in Sprague-Dawley rat at 1.1 mg/kg, iv; format: ADME, organism-based; settings: in vivo, read-out: Vdss
[25] = AUC (0 to infinity) in Sprague-Dawley rat at 1.1 mg/kg, iv; format: ADME, organism-based; design: dose 1.1 mg/kg, route intravenous, time infinity; settings: in vivo; procedure, shortened: as §1

Compound: CCOc1ccc(Cc2cc([C@@H]3O[C@H](/C=N/NC(=O)c4ccco4)[C@@H](O)[C@H](O)[C@H]3O)ccc2Cl)cc1
EC50 [1]: 301 nM

Compound: CCOc1ccc(Cc2cc([C@@H]3O[C@H](/C=N/NC(=O)c4ccncc4)[C@@H](O)[C@H](O)[C@H]3O)ccc2Cl)cc1
EC50 [1]: 173 nM

Compound: CCOc1ccc(Cc2cc([C@@H]3O[C@H](CNO)[C@@H](O)[C@H](O)[C@H]3O)ccc2Cl)cc1
EC50 [1]: 95 nM

Compound: CCOc1ccc(Cc2cc([C@@H]3O[C@H](/C=N/Nc4nc5ccccc5s4)[C@@H](O)[C@H](O)[C@H]3O)ccc2Cl)cc1
EC50 [1]: 204 nM

Compound: CCOc1ccc(Cc2cc([C@@H]3O[C@H](/C=N/NC4=NCCN4)[C@@H](O)[C@H](O)[C@H]3O)ccc2Cl)cc1
EC50 [1]: 429 nM

Compound: CCOc1ccc(Cc2cc([C@@H]3O[C@H](/C=N/Nc4ccccc4[N+](=O)[O-])[C@@H](O)[C@H](O)[C@H]3O)ccc2Cl)cc1
EC50 [1]: 457 nM

Compound: CCOc1ccc(Cc2cc([C@@H]3O[C@H](/C=N/NC(=O)c4cccs4)[C@@H](O)[C@H](O)[C@H]3O)ccc2Cl)cc1
EC50 [1]: 175 nM

Further lines, with some results ahead:

EC50 [1]: 2250 nM
Compound: CCOc1ccc(Cc2cc([C@@H]3O[C@H](/C=N/OCc4ccccc4)[C@@H](O)[C@H](O)[C@H]3O)ccc2Cl)cc1

EC50 [1]: 335 nM
Compound: CCO/N=C/[C@H]1O[C@@H](c2ccc(Cl)c(Cc3ccc(OCC)cc3)c2)[C@H](O)[C@@H](O)[C@@H]1O

EC50 [1]: 395 nM
Compound: CCOc1ccc(Cc2cc([C@@H]3O[C@H](/C=N/NC(C)=O)[C@@H](O)[C@H](O)[C@H]3O)ccc2Cl)cc1

half-life [2]: 2.5 h | EC50 [1]: 92 nM | Vd [3]: 2.9 L/kg | Tmax [4]: 1 h | clearance [5]: 12.6 mL/min/kg | AUC(0-inf) [6]: 540 ng·h/mL | AUC(0-inf) [7]: 1320 ng·h/mL | Cmax [8]: 116 ng/mL | half-life [9]: 3 h | bioavailability [10]: 40.5%
Compound: CCOc1ccc(Cc2cc([C@@H]3O[C@H](/C=N/OC)[C@@H](O)[C@H](O)[C@H]3O)ccc2Cl)cc1

Tmax [12]: 1 h | EC50 [1]: 46 nM | Vd [3]: 1.8 L/kg | clearance [5]: 5 mL/min/kg | bioavailability [16]: 64% | AUC(0-inf) [7]: 3270 ng·h/mL | AUC(0-inf) [18]: 2270 ng·h/mL | half-life [9]: 4.7 h | Cmax [20]: 239 ng/mL | half-life [21]: 9 h
Compound: CCOc1ccc(Cc2cc([C@@H]3O[C@H](/C=N/O)[C@@H](O)[C@H](O)[C@H]3O)ccc2Cl)cc1
Activity (Rattus norvegicus [11]): 275 mg | Activity (Rattus norvegicus [13]): 44% | Activity (Rattus norvegicus [14]): 2732 mg | Activity (Rattus norvegicus [15]): 1935 mg | Activity (Rattus norvegicus [17]): 2215 mg | inhibition at 10 µM (hERG (KCNH2)): 2% | fold change (FC) (Rattus norvegicus [19]): 476 - 4730

Tmax [12]: 0.7 h | EC50 [1]: 88 nM | half-life [22]: 0.7 h | bioavailability [16]: 7.1% | clearance [23]: 17.6 mL/min/kg | Vd [24]: 0.8 L/kg | AUC(0-inf) [25]: 1030 ng·h/mL | AUC(0-inf) [18]: 73 ng·h/mL | Cmax [20]: 34.5 ng/mL | half-life [21]: 1.2 h
Compound: CCOc1ccc(Cc2cc([C@@H]3O[C@H](/C=N/NCCO)[C@@H](O)[C@H](O)[C@H]3O)ccc2Cl)cc1

EC50 [1]: 678 nM
Compound: CCOc1ccc(Cc2cc([C@@H]3O[C@H](/C=N/OCCOC)[C@@H](O)[C@H](O)[C@H]3O)ccc2Cl)cc1
